Measured values: ChEMBL document CHEMBL3217724, “Synthesis and evaluation of a series of benzothiophene acrylonitrile analogs as anticancer agents” (Medchemcomm, 2013)
Calls of active or inactive are those of the source. The rule behind the calls is not given here.

Key:
HCT-116 = experiment: Growth inhibition of human HCT116 cells; type: functional
Method in brief: (§1)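 NCI 60-human-cancer-cell-line panel, five-dose screen after a preliminary screen. GI50 is the molar concentration giving 50% growth inhibition.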

RPMI-8226 = experiment: Growth inhibition of human RPMI8226 cells; type: functional; method in brief: as §1
NCI-H226 = experiment: Growth inhibition of human NCI-H226 cells; type: functional; method in brief: as §1
Tubulin (Homo sapiens) = Tubulin (Homo sapiens) (UniProt P68371+Q9H4B7+P0DPH7+P68366+Q13509+Q71U36+P04350+Q3ZCM7+P07437+P68363+Q9BQE3+Q6PEY2+Q13885+Q9BVA1+Q9BUF5); experiment: Inhibition of tubulin polymerization (unknown origin) after 1 hr; type: protein-complex assay
Method in brief: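 Purified tubulin was allowed to polymerize for 1 h with increasing concentrations of compound. Docetaxel and vinblastine were the stabilizing and destabilizing references.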

A498 = experiment: Growth inhibition of human A498 cells; type: functional; method in brief: as §1
LLC-PK1 [1] = experiment: Growth inhibition of pig LLC-PK1 cells expressing MDR1 by Alamar Blue assay; type: functional; details: Sus scrofa
Method in brief: (§2)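 Porcine epithelial L-MDR1 (P-gp expressing) cells and their non-expressing parent line were exposed to compound for 72 h. Viability was read with AlamarBlue dye and GI50 derived. P-gp expression was verified by Western blot with β-actin as loading control. The resistance ratio compares GI50 in MDR1 versus parent cells.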

PC-3 [2] = experiment: Growth inhibition of human PC3 cells after 72 hrs by Alamar Blue assay; type: functional; details: PC-3, 72 h
Method in brief: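 PC3 prostate cancer cells and docetaxel-resistant PC3-DR cells were exposed to drug for 72 hours in 96-well format. Viability was read with AlamarBlue dye and GI50 derived. Resistance is the GI50 in PC3-DR over the GI50 in parental PC3.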

MDA-MB-435 = experiment: Growth inhibition of human MDA-MB-435 cells; type: functional; method in brief: as §1
SK-OV-3 = experiment: Growth inhibition of human SKOV3 cells; type: functional
Method in brief: (§3)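 NCI 60-cell-line panel, five-dose screen; GI50 is the molar concentration giving 50% growth inhibition.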

[3] = Growth inhibition of P-gp expressing human NCI-ADR-RES cells by Alamar Blue assay; type: functional
Method in brief: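 72-h cytotoxicity in 96-well plates with AlamarBlue viability dye, giving GI50. Line 1 uses docetaxel-resistant PC3 prostate cells (PC3-DR), and line 2 uses NCI/ADR-Res ovarian cells. P-gp expression in both was confirmed by Western blot, with β-actin as the loading control.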

ACHN = experiment: Growth inhibition of human ACHN cells; type: functional; method in brief: as §1
[4] = Growth inhibition of human SF295 cells; type: functional; details: SF-295; method in brief: as §1
SR = experiment: Growth inhibition of human SR cells; type: functional; method in brief: as §3
A549 = experiment: Growth inhibition of human A549 cells; type: functional; method in brief: as §1
Malme-3M = experiment: Growth inhibition of human MALME-3M cells; type: functional; method in brief: as §1
[5] = Growth inhibition of human HOP92 cells; type: functional; details: HOP-92; method in brief: as §1
PC-3 [6] = experiment: cells; details: Homo sapiens, PC-3, 72 h
[7] = Growth inhibition of human OVCAR8 cells by Alamar Blue assay; type: functional; details: OVCAR-8
Method in brief: (§4)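 Cell viability was read with AlamarBlue dye in 96-well format and GI50 values derived, to assess P-gp effects. Cells were P-gp-expressing NCI/ADR-Res ovarian cancer cells and L-MDR1 porcine epithelial cells, each with its non-expressing parent line. P-gp expression was confirmed by Western blot with β-actin as loading control. Resistance is the GI50 in the P-gp line over the GI50 in the parent line.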

M14 = experiment: Growth inhibition of human M14 cells; type: functional; method in brief: as §1
NCI-H23 = experiment: Growth inhibition of human NCI-H23 cells; type: functional; method in brief: as §1
[8] = Growth inhibition of human OVCAR3 cells; type: functional; details: OVCAR-3; method in brief: as §1
MCF7 = experiment: Growth inhibition of human MCF7 cells; type: functional; method in brief: as §1
[9] = Growth inhibition of human HCC2998 cells; type: functional; details: HCC 2998; method in brief: as §1
DU-145 = experiment: Growth inhibition of human DU145 cells; type: functional; method in brief: as §1
KM12 = experiment: Growth inhibition of human KM12 cells; type: functional; method in brief: as §1
[10] = Growth inhibition of human OVCAR4 cells; type: functional; details: OVCAR-4; method in brief: as §1
SK-MEL-28 = experiment: Growth inhibition of human SK-MEL-28 cells; type: functional; method in brief: as §1
[11] = Growth inhibition of human OVCAR5 cells; type: functional; details: OVCAR-5; method in brief: as §1
[12] = Growth inhibition of human RXF393 cells; type: functional; details: RXF 393; method in brief: as §1
[13] = molecular target: T1, Tubulin beta (Homo sapiens) (UniProt P68371+Q9H4B7+Q13509+P04350+Q3ZCM7+P07437+Q13885+Q9BVA1+Q9BUF5+A6NNZ2); experiment: Inhibition of tubulin beta in human PC3 cells assessed as chromosomal overduplication at 100 nM after 24 hrs by DAPI-staining based immunofluorescence assay; type: cell-based; details: PC-3
Method in brief: (§5)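 PC3 cells were treated 24 h at 100 nM, with docetaxel 100 nM for comparison. Tubulin immunofluorescence with DAPI nuclear counterstain was used to score chromosome overduplication and multiple spindle poles.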

[14] = Growth inhibition of human BT549 cells; type: functional; details: BT-549; method in brief: as §1
HT-29 = experiment: Growth inhibition of human HT-29 cells; type: functional; method in brief: as §1
LLC-PK1 [15] = experiment: Resistance factor, ratio of GI50 for pig LLC-PK1 cells expressing MDR1 to GI50 for pig LLC-PK1 cells; set-up: species or system Sus scrofa; method in brief: as §2
COLO 205 = experiment: Growth inhibition of human COLO205 cells; type: functional; method in brief: as §1
PC-3 [16] = experiment: Induction of beta tubulin de-stabilization in human PC3 cells at 1 to 100 nM after 24 hrs by DAPI-staining based immunofluorescence assay; type: cell-based
Method in brief: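 PC3 cells were treated 24 h at 1, 10 and 100 nM, then immunostained for beta-tubulin with DAPI nuclear counterstain. Docetaxel (stabilizer) and vinblastine (destabilizer) at 10 nM served as references.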

SNB-19 = experiment: Growth inhibition of human SNB19 cells; type: functional; method in brief: as §3
SK-MEL-5 = experiment: Growth inhibition of human SK-MEL-5 cells; type: functional; method in brief: as §1
SN12C = experiment: Growth inhibition of human SN12C cells; type: functional; method in brief: as §3
K562 = experiment: Growth inhibition of human K562 cells; type: functional; method in brief: as §1
U-251 = experiment: Growth inhibition of human U251 cells; type: functional; method in brief: as §3
[17] = Growth inhibition of human NCI-ADR-RES cells; type: functional; method in brief: as §1
786-0 = experiment: Growth inhibition of human 786-0 cells; type: functional; method in brief: as §1
NCI-H460 = experiment: Growth inhibition of human NCI-H460 cells; type: functional; method in brief: as §1
[18] = Growth inhibition of human Hs578T cells; type: functional; details: Hs-578T; method in brief: as §1
HOP-62 = experiment: Growth inhibition of human HOP62 cells; type: functional; method in brief: as §1
[19] = Growth inhibition of human OVCAR8 cells; type: functional; details: OVCAR-8; method in brief: as §1
PC-3 [20] = experiment: Induction of apoptosis in human PC3 cells assessed as formation of mitotic castastrophe at 10 to 100 nM after 72 hrs by Hoechst 33342 staining; type: functional, cell-based
Method in brief: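 PC3 prostate cancer cells were treated 72 h at 10 and 100 nM. Nuclei were stained with Hoechst 33342 and visualized by fluorescence imaging.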

CAKI-1 = experiment: Growth inhibition of human Caki1 cells; type: functional; method in brief: as §1
NCI-H522 = experiment: Growth inhibition of human NCI-H522 cells; type: functional; method in brief: as §1
[21] = Growth inhibition of human MOLT4 cells; type: functional; details: MOLT-4; method in brief: as §1
[22] = Growth inhibition of human UO31 cells; type: functional; details: UO-31; method in brief: as §3
HL-60(TB) = experiment: Growth inhibition of human HL-60(TB) cells; type: functional; method in brief: as §1
[23] = molecular target: T1, Tubulin beta (Homo sapiens); experiment: Inhibition of tubulin beta in human PC3 cells assessed as multiple spindle-poles formation at 100 nM after 24 hrs by DAPI-staining based immunofluorescence assay; type: cell-based; details: PC-3; method in brief: as §5
SNB-75 = experiment: Growth inhibition of human SNB75 cells; type: functional; method in brief: as §3
[24] = Growth inhibition of human EKVX cells; type: functional; method in brief: as §1
T47D = experiment: Growth inhibition of human T47D cells; type: functional; method in brief: as §3
SF-268 = experiment: Growth inhibition of human SF268 cells; type: functional; method in brief: as §1
[25] = Growth inhibition of pig LLC-PK1 cells by Alamar Blue assay; type: cell-based, Sus scrofa; method in brief: as §4
CCRF-CEM = experiment: Growth inhibition of human CCRF-CEM cells; type: functional; method in brief: as §1
[26] = Growth inhibition of human HCT15 cells; type: functional; details: HCT-15; method in brief: as §1
NCI-H322M = experiment: Growth inhibition of human NCI-H322M cells; type: functional; method in brief: as §1
TK-10 = experiment: Growth inhibition of human TK10 cells; type: functional; method in brief: as §3
MDA-MB-231 = experiment: Growth inhibition of human MDA-MB-231 cells; type: functional; method in brief: as §1
SW-620 = experiment: Growth inhibition of human SW620 cells; type: functional; method in brief: as §3
[27] = Growth inhibition of human SF539 cells; type: functional; details: SF-539; method in brief: as §1
[28] = Growth inhibition of human LOXIMVI cells; type: functional; details: LOX IMVI; method in brief: as §1
PC-3 [29] = experiment: Growth inhibition of human PC3 cells; type: functional; method in brief: as §1
SK-MEL-2 = experiment: Growth inhibition of human SK-MEL-2 cells; type: functional; method in brief: as §1

SMILES: COc1cc(/C(C#N)=C/c2cc3ccccc3s2)cc(OC)c1OC
- GI50 (HCT-116): 49.4 nM
- GI50 (RPMI-8226): 28.6 nM
- GI50 (NCI-H226): > 100 nM
- inhibition (Tubulin (Homo sapiens)): Dose-dependent effect
- GI50 (A498): 28.8 nM
- GI50 (LLC-PK1 [1]): 11.7 nM
- GI50 (PC-3 [2]): 8.6 nM
- GI50 (MDA-MB-435): 23.5 nM
- GI50 (SK-OV-3): 47.2 nM
- GI50 [3]: 3.2 nM
- GI50 (ACHN): 73.2 nM
- GI50 [4]: 33.7 nM
- GI50 (SR): 46.6 nM
- GI50 (A549): 41.2 nM
- GI50 (Malme-3M): 23.3 nM
- GI50 [5]: 17.9 nM
- GI50 (PC-3 [6]): 7.6 nM
- GI50 [7]: 5.2 nM
- GI50 (M14): 37.9 nM
- GI50 (NCI-H23): 52.3 nM
- GI50 [8]: 23 nM
- GI50 (MCF7): 40.2 nM
- GI50 [9]: 16.3 nM
- GI50 (DU-145): 21.1 nM
- GI50 (KM12): 22.2 nM
- GI50 [10]: > 100 nM
- GI50 (SK-MEL-28): > 100 nM
- GI50 [11]: 61.5 nM
- GI50 [12]: 24.9 nM
- inhibition [13]: Active
- GI50 [14]: 36.6 nM
- GI50 (HT-29): 31.9 nM
- RatioGI50 (LLC-PK1 [15]): 1.2
- GI50 (COLO 205): 46.9 nM
- Activity (PC-3 [16]): Active
- GI50 (SNB-19): 44 nM
- GI50 (SK-MEL-5): 34.4 nM
- GI50 (SN12C): 68.4 nM
- GI50 (K562): 30.4 nM
- GI50 (U-251): 50 nM
- GI50 [17]: 27.5 nM
- GI50 (786-0): 12.2 nM
- GI50 (NCI-H460): 35.9 nM
- GI50 [18]: 42.7 nM
- GI50 (HOP-62): 98.9 nM
- GI50 [19]: 23.5 nM
- Activity (PC-3 [20]): Active
- GI50 (CAKI-1): 51.4 nM
- GI50 (NCI-H522): 29.7 nM
- GI50 [21]: 39.7 nM
- GI50 [22]: 52.4 nM
- GI50 (HL-60(TB)): 24.4 nM
- inhibition [23]: Active
- GI50 (SNB-75): 41.5 nM
- GI50 [24]: 52.1 nM
- GI50 (T47D): > 100 nM
- GI50 (SF-268): 46.7 nM
- GI50 [25]: 9.7 nM
- GI50 (CCRF-CEM): 25.1 nM
- GI50 [26]: 46.1 nM
- GI50 (NCI-H322M): 51.7 nM
- GI50 (TK-10): 36.3 nM
- GI50 (MDA-MB-231): 33 nM
- GI50 (SW-620): 40.8 nM
- GI50 [27]: 24.8 nM
- GI50 [28]: 48.7 nM
- GI50 (PC-3 [29]): 45 nM
- GI50 (SK-MEL-2): 41.6 nM
